Laboratory results: article PMC3130141 (Archives of Drug Information, 2011)

Tests used:
Assay type in all cases: in vivo, human
[1] = tested on: Japanese patients with advanced solid tumors; assay: Efficacy: overall best response by RECIST version 1.0
Method in brief: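 Investigator-assessed overall best response by RECIST v1.0, with baseline imaging within 28 days before first dose. Re-imaging was on day 29 of cycles 1 and 2 and of subsequent odd-numbered cycles. […] Dosing was a 1-h iv infusion on days 1, 8 and 15 of 28-day cycles (10–25 mg cohorts). Results were summarized descriptively by dose group.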

[2] = tested on: Japanese patients with advanced solid tumors; assay: Dose-limiting toxicities and maximum tolerated dose during cycle 1; settings: dose escalation halted at 25 mg
Method in brief: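 Open-label dose escalation in sequential cohorts at 10, 15, 20 or 25 mg, given as a 1-h iv infusion on days 1, 8 and 15 of 28-day cycles. DLT: grade 3/4 hemolysis, grade 4 hematologic toxicity, febrile grade 3/4 neutropenia, prolonged diarrhea or vomiting, or other grade 3/4 non-hematologic toxicity (CTCAE v3.0). MTD: highest dose with ≤1 of 6 evaluable patients having a cycle 1 DLT.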

[3] = tested on: Japanese patients with advanced solid tumors; assay: Laboratory assessments; settings: for Blood sodium decreased, patients with grade ≥3 abnormal laboratory finding: cut-off <130 mmol/L; for Lymphocyte count decreased, patients with grade ≥3 abnormal laboratory finding / Lymphopenia, patients with grade ≥3 abnormal laboratory finding: cut-off <0.5 × 10^9/L; for Neutropenia, patients with grade ≥3 abnormal laboratory finding: cut-off <1.0 × 10^9/L; for Leukopenia, patients with grade ≥3 abnormal laboratory finding: cut-off <2.0 × 10^9/L; for Hemoglobin decreased, patients with grade ≥3 abnormal laboratory finding: cut-off <8.0 g/dL; for Thrombocytopenia, patients with grade ≥3 abnormal laboratory finding: cut-off <50.0 × 10^9/L; for Weight decreased, patients with grade ≥3 abnormal vital sign: cut-off ≥20% from baseline
[4] = Cycle 1, Day 8, Total, all doses (N = 18)
[5] = Cycle 1, Day 15, Total, all doses (N = 18)
[6] = Cycle 1, Day 22, Total, all doses (N = 18)

Compound: Cc1ccc(C(=O)N(CCCN)C(c2nc3snc(C)c3c(=O)n2Cc2ccccc2)C(C)C)cc1 (centres unmarked) [AZD4877]
- Patients with complete or partial response ([1]; all doses): No patients
- Patients with stable disease ≥8 weeks ([1]; all doses): five of 16
- Overall best response (RECIST) ([1]; all doses, stable disease defined as ≥8 weeks): stable disease
- Duration of stable disease ([1]; patient with thymus cancer, 20 mg cohort): ≥ 12 weeks
- Maximum tolerated dose (MTD) [2]: not defined
- Any grade ≥3 finding/vital sign, patients with grade ≥3 abnormal laboratory findings/vital signs ([3]; 10 mg (N = 3)): 1 (33) N (%)
- Blood sodium decreased, patients with grade ≥3 abnormal laboratory finding ([3]; 10 mg (N = 3)): 0 N (%)
- Lymphocyte count decreased, patients with grade ≥3 abnormal laboratory finding ([3]; 10 mg (N = 3)): 0 N (%)
- Lymphopenia, patients with grade ≥3 abnormal laboratory finding ([3]; 10 mg (N = 3)): 0 N (%)
- Neutropenia, patients with grade ≥3 abnormal laboratory finding ([3]; 10 mg (N = 3)): 1 (33) N (%)
- Leukopenia, patients with grade ≥3 abnormal laboratory finding ([3]; 10 mg (N = 3)): 0 N (%)
- Hemoglobin decreased, patients with grade ≥3 abnormal laboratory finding ([3]; 10 mg (N = 3)): 0 N (%)
- Thrombocytopenia, patients with grade ≥3 abnormal laboratory finding ([3]; 10 mg (N = 3)): 0 N (%)
- Weight decreased, patients with grade ≥3 abnormal vital sign ([3]; 10 mg (N = 3)): 0 N (%)
- Any grade ≥3 finding/vital sign, patients with grade ≥3 abnormal laboratory findings/vital signs ([3]; 15 mg (N = 3)): 1 (33) N (%)
- Blood sodium decreased, patients with grade ≥3 abnormal laboratory finding ([3]; 15 mg (N = 3)): 0 N (%)
- Lymphocyte count decreased, patients with grade ≥3 abnormal laboratory finding ([3]; 15 mg (N = 3)): 0 N (%)
- Lymphopenia, patients with grade ≥3 abnormal laboratory finding ([3]; 15 mg (N = 3)): 0 N (%)
- Neutropenia, patients with grade ≥3 abnormal laboratory finding ([3]; 15 mg (N = 3)): 1 (33) N (%)
- Leukopenia, patients with grade ≥3 abnormal laboratory finding ([3]; 15 mg (N = 3)): 0 N (%)
- Hemoglobin decreased, patients with grade ≥3 abnormal laboratory finding ([3]; 15 mg (N = 3)): 0 N (%)
- Thrombocytopenia, patients with grade ≥3 abnormal laboratory finding ([3]; 15 mg (N = 3)): 0 N (%)
- Weight decreased, patients with grade ≥3 abnormal vital sign ([3]; 15 mg (N = 3)): 0 N (%)
- Any grade ≥3 finding/vital sign, patients with grade ≥3 abnormal laboratory findings/vital signs ([3]; 20 mg (N = 6)): 4 (67) N (%)
- Blood sodium decreased, patients with grade ≥3 abnormal laboratory finding ([3]; 20 mg (N = 6)): 1 (17) N (%)
- Lymphocyte count decreased, patients with grade ≥3 abnormal laboratory finding ([3]; 20 mg (N = 6)): 0 N (%)
- Lymphopenia, patients with grade ≥3 abnormal laboratory finding ([3]; 20 mg (N = 6)): 0 N (%)
- Neutropenia, patients with grade ≥3 abnormal laboratory finding ([3]; 20 mg (N = 6)): 3 (50) N (%)
- Leukopenia, patients with grade ≥3 abnormal laboratory finding ([3]; 20 mg (N = 6)): 3 (50) N (%)
- Hemoglobin decreased, patients with grade ≥3 abnormal laboratory finding ([3]; 20 mg (N = 6)): 0 N (%)
- Thrombocytopenia, patients with grade ≥3 abnormal laboratory finding ([3]; 20 mg (N = 6)): 0 N (%)
- Weight decreased, patients with grade ≥3 abnormal vital sign ([3]; 20 mg (N = 6)): 1 (17) N (%)
- Any grade ≥3 finding/vital sign, patients with grade ≥3 abnormal laboratory findings/vital signs ([3]; 25 mg (N = 6)): 6 (100) N (%)
- Blood sodium decreased, patients with grade ≥3 abnormal laboratory finding ([3]; 25 mg (N = 6)): 0 N (%)
- Lymphocyte count decreased, patients with grade ≥3 abnormal laboratory finding ([3]; 25 mg (N = 6)): 1 (17) N (%)
- Lymphopenia, patients with grade ≥3 abnormal laboratory finding ([3]; 25 mg (N = 6)): 1 (17) N (%)
- Neutropenia, patients with grade ≥3 abnormal laboratory finding ([3]; 25 mg (N = 6)): 5 (83) N (%)
- Leukopenia, patients with grade ≥3 abnormal laboratory finding ([3]; 25 mg (N = 6)): 5 (83) N (%)
- Hemoglobin decreased, patients with grade ≥3 abnormal laboratory finding ([3]; 25 mg (N = 6)): 1 (17) N (%)
- Thrombocytopenia, patients with grade ≥3 abnormal laboratory finding ([3]; 25 mg (N = 6)): 1 (17) N (%)
- Weight decreased, patients with grade ≥3 abnormal vital sign ([3]; 25 mg (N = 6)): 0 N (%)
- Patients experiencing grade ≥3 neutropenia ([3]; 25 mg dose cohort): five of six
- Platelet count, mean (SD) ([3]; Cycle 1, Day 8, 10 mg (N = 3)): 227.3 (36.7) 10^3/µL
- Total ANC (absolute neutrophil count), mean (SD) ([3]; Cycle 1, Day 8, 10 mg (N = 3)): 2.00 (0.37) 10^3/µL
- White blood cell count, mean (SD) ([3]; Cycle 1, Day 8, 10 mg (N = 3)): 4.13 (0.63) 10^3/µL
- Platelet count, mean (SD) ([3]; Cycle 1, Day 8, 15 mg (N = 3)): 229.0 (35.9) 10^3/µL
- Total ANC (absolute neutrophil count), mean (SD) ([3]; Cycle 1, Day 8, 15 mg (N = 3)): 3.23 (1.26) 10^3/µL
- White blood cell count, mean (SD) ([3]; Cycle 1, Day 8, 15 mg (N = 3)): 5.50 (1.48) 10^3/µL
- Platelet count, mean (SD) ([3]; Cycle 1, Day 8, 20 mg (N = 6)): 245.7 (45.5) 10^3/µL
- Total ANC (absolute neutrophil count), mean (SD) ([3]; Cycle 1, Day 8, 20 mg (N = 6)): 1.81 (0.99) 10^3/µL
- White blood cell count, mean (SD) ([3]; Cycle 1, Day 8, 20 mg (N = 6)): 2.97 (1.06) 10^3/µL
- Platelet count, mean (SD) ([3]; Cycle 1, Day 8, 25 mg (N = 6)): 246.5 (99.7) 10^3/µL
- Total ANC (absolute neutrophil count), mean (SD) ([3]; Cycle 1, Day 8, 25 mg (N = 6)): 2.00 (0.97) 10^3/µL
- White blood cell count, mean (SD) ([3]; Cycle 1, Day 8, 25 mg (N = 6)): 3.01 (0.99) 10^3/µL
- Platelet count, mean (SD) [3, 4]: 240.1 (62.6) 10^3/µL
- Total ANC (absolute neutrophil count), mean (SD) [3, 4]: 2.14 (1.01) 10^3/µL
- White blood cell count, mean (SD) [3, 4]: 3.60 (1.37) 10^3/µL
- Platelet count, mean (SD) ([3]; Cycle 1, Day 15, 10 mg (N = 3)): 203.3 (46.5) 10^3/µL
- Total ANC (absolute neutrophil count), mean (SD) ([3]; Cycle 1, Day 15, 10 mg (N = 3)): 1.25 (0.27) 10^3/µL
- White blood cell count, mean (SD) ([3]; Cycle 1, Day 15, 10 mg (N = 3)): 3.59 (0.69) 10^3/µL
- Platelet count, mean (SD) ([3]; Cycle 1, Day 15, 15 mg (N = 3)): 217.0 (6.1) 10^3/µL
- Total ANC (absolute neutrophil count), mean (SD) ([3]; Cycle 1, Day 15, 15 mg (N = 3)): 2.33 (1.62) 10^3/µL
- White blood cell count, mean (SD) ([3]; Cycle 1, Day 15, 15 mg (N = 3)): 4.66 (2.19) 10^3/µL
- Platelet count, mean (SD) ([3]; Cycle 1, Day 15, 20 mg (N = 6)): 265.2 (79.5) 10^3/µL
- Total ANC (absolute neutrophil count), mean (SD) ([3]; Cycle 1, Day 15, 20 mg (N = 6)): 1.49 (0.82) 10^3/µL
- White blood cell count, mean (SD) ([3]; Cycle 1, Day 15, 20 mg (N = 6)): 2.82 (1.20) 10^3/µL
- Platelet count, mean (SD) ([3]; Cycle 1, Day 15, 25 mg (N = 6)): 184.5 (85.1) 10^3/µL
- Total ANC (absolute neutrophil count), mean (SD) ([3]; Cycle 1, Day 15, 25 mg (N = 6)): 0.57 (0.50) 10^3/µL
- White blood cell count, mean (SD) ([3]; Cycle 1, Day 15, 25 mg (N = 6)): 1.58 (0.57) 10^3/µL
- Platelet count, mean (SD) [3, 5]: 219.9 (73.9) 10^3/µL
- Total ANC (absolute neutrophil count), mean (SD) [3, 5]: 1.28 (0.99) 10^3/µL
- White blood cell count, mean (SD) [3, 5]: 2.84 (1.55) 10^3/µL
- Platelet count, mean (SD) ([3]; Cycle 1, Day 22, 10 mg (N = 3)): 205.0 (54.0) 10^3/µL
- Total ANC (absolute neutrophil count), mean (SD) ([3]; Cycle 1, Day 22, 10 mg (N = 3)): 1.68 (0.35) 10^3/µL
- White blood cell count, mean (SD) ([3]; Cycle 1, Day 22, 10 mg (N = 3)): 4.09 (0.66) 10^3/µL
- Platelet count, mean (SD) ([3]; Cycle 1, Day 22, 15 mg (N = 3)): 232.0 (7.9) 10^3/µL
- Total ANC (absolute neutrophil count), mean (SD) ([3]; Cycle 1, Day 22, 15 mg (N = 3)): 2.30 (1.50) 10^3/µL
- White blood cell count, mean (SD) ([3]; Cycle 1, Day 22, 15 mg (N = 3)): 4.53 (1.70) 10^3/µL
- Platelet count, mean (SD) ([3]; Cycle 1, Day 22, 20 mg (N = 6)): 262.2 (48.0) 10^3/µL
- Total ANC (absolute neutrophil count), mean (SD) ([3]; Cycle 1, Day 22, 20 mg (N = 6)): 1.25 (0.69) 10^3/µL
- White blood cell count, mean (SD) ([3]; Cycle 1, Day 22, 20 mg (N = 6)): 2.64 (0.69) 10^3/µL
- Platelet count, mean (SD) ([3]; Cycle 1, Day 22, 25 mg (N = 6)): 308.7 (117.3) 10^3/µL
- Total ANC (absolute neutrophil count), mean (SD) ([3]; Cycle 1, Day 22, 25 mg (N = 6)): 1.41 (0.48) 10^3/µL
- White blood cell count, mean (SD) ([3]; Cycle 1, Day 22, 25 mg (N = 6)): 2.73 (0.68) 10^3/µL
- Platelet count, mean (SD) [3, 6]: 263.1 (81.1) 10^3/µL
- Total ANC (absolute neutrophil count), mean (SD) [3, 6]: 1.55 (0.79) 10^3/µL
- White blood cell count, mean (SD) [3, 6]: 3.23 (1.14) 10^3/µL
- Any grade ≥3 finding/vital sign, patients with grade ≥3 abnormal laboratory findings/vital signs ([3]; Total, all doses (N = 18)): 12 (67) N (%)
- Blood sodium decreased, patients with grade ≥3 abnormal laboratory finding ([3]; Total, all doses (N = 18)): 1 (6) N (%)
- Lymphocyte count decreased, patients with grade ≥3 abnormal laboratory finding ([3]; Total, all doses (N = 18)): 1 (6) N (%)
- Lymphopenia, patients with grade ≥3 abnormal laboratory finding ([3]; Total, all doses (N = 18)): 1 (6) N (%)
- Neutropenia, patients with grade ≥3 abnormal laboratory finding ([3]; Total, all doses (N = 18)): 10 (56) N (%)
- Leukopenia, patients with grade ≥3 abnormal laboratory finding ([3]; Total, all doses (N = 18)): 8 (44) N (%)
- Hemoglobin decreased, patients with grade ≥3 abnormal laboratory finding ([3]; Total, all doses (N = 18)): 1 (6) N (%)
- Thrombocytopenia, patients with grade ≥3 abnormal laboratory finding ([3]; Total, all doses (N = 18)): 1 (6) N (%)
- Weight decreased, patients with grade ≥3 abnormal vital sign ([3]; Total, all doses (N = 18)): 1 (6) N (%)
- Grade ≥3 leukopenia (laboratory finding), patients ([3]; all doses, 18 patients): 44%
- Grade ≥3 neutropenia (laboratory finding), patients ([3]; all doses, 18 patients): 56%
